PRMT1 inh – blocks human protein arginine methyltransferase 1. recombinant PRMT1, activity-based probe fluorescence polarization. hit rate 1.3% among 370,000. inhibition, % at 2.79 µM;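 active means inhibition above about 21% made by adding two undisclosed values, limit read from the data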
DAGLB inh – diacylglycerol lipase beta (human) inhibition | Q8NCG7 | HEK293T DAGLB membrane lysate, EnzChek fluorogenic substrate | inhibition, % at 5.17 µM | hit rate 0.059% among 340,000 | AID 504411; in the data active means inhibition above about 34%;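 further: 0% = enzyme with vehicle and 100% = wells lacking enzyme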
Target sequence (Q8NCG7 whole entry, looked up): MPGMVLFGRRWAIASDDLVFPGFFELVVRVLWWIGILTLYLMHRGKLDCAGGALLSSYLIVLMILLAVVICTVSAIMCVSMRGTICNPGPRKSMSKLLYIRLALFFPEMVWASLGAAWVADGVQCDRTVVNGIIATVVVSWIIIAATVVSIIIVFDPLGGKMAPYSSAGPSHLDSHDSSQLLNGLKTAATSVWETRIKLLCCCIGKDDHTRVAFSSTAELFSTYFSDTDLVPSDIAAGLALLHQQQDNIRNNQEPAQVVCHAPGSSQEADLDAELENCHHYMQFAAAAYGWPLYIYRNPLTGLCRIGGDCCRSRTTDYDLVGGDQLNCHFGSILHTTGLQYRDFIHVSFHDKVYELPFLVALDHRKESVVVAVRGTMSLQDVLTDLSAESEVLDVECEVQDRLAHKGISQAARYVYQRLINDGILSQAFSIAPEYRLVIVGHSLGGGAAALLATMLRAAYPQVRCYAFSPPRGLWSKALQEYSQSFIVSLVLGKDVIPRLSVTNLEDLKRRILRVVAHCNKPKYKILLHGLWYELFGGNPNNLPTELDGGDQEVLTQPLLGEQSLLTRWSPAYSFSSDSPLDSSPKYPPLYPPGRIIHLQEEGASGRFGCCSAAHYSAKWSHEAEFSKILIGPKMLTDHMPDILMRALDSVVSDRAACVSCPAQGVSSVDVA
LEDGF integ inh – blocks HIV-1 LEDGF/p75-dependent DNA integration; hit rate 0.64% among 370,000; inhibition, % at 3.7 µM; TR-FRET IN-LEDGF/p75 DNA integration, Eu/Cy5; AID 743269;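 active means inhibition above the screen-wide mean plus 3 SD, cut at about 13% in these data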;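 further: signal is the Cy5 over europium emission ratio at 671 and 618 nm; 0% = plate median of compound wells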
rCAG binder-1 – r(CAG) repeat RNA binding. AID 651821. hit rate 1.3% among 370,000. TO-PRO-1 dye displacement fluorescence. inhibition, % at 3 µM;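 active means inhibition above the plate cutoff, the mean of all test compounds on that plate plus 3 SD, cut at about 35% in these data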;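 further: 0% = DMSO alone and 100% = 100 µM mitoxantrone as full dye displacement; higher means more dye released from RNA so lower well fluorescence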
HTRA1 inhibitor – HTRA1 (human) protease inhibition; hit rate 0.5% among 340,000; Q92743; inhibition, % at 5.96 µM; recombinant HTRA1, FP-rhodamine activity-based probe, fluorescence polarization; AID 504803; in the data active means inhibition above about 36%;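 further: 0% = enzyme with DMSO and 100% = wells lacking enzyme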
mABHD4 FP – inhibits mouse alpha/beta hydrolase domain 4; Q8VD66; inhibition, % at 8.92 µM; purified mABHD4, FP-Rh probe fluorescence polarization; AID 720543; hit rate 0.54% among 370,000;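 active means inhibition exceeding the mean over every tested compound plus 3 SD, cut at about 30% in these data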;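 further: 0% = plate median of compound wells and 100% = S159A mutant with DMSO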
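Test system: mouse ABHD4 enzyme, wild type. Reagent: FP-Rh fluorescent activity-based probe, added after compound pre-incubation. Timing: pre-incubation 45 min, probe exposure 60 min, at 25 °C. Technique: FP readout, ex 525 nm / em 598 nm. Benchmarks: high control S159A mutant with DMSO, low control median of compound wells.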
rCAG bind conf – r(CAG) RNA repeat binding, confirmation; inhibition, % at 3 µM; hit rate 70% among 4,300; shares compounds with rCAG binder-1; TO-PRO-1 dye displacement fluorescence;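 active means inhibition above a per-plate cutoff, the mean inhibition of sample wells plus 3 SD, cut at about 35% in these data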;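 further: loss of TO-PRO-1 fluorescence as compound displaces dye from 1x1 AA loop RNA; 0% = DMSO only wells and 100% = 100 µM mitoxantrone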
DNA CAG counter – disrupts DNA CAG TO-PRO-1 complex, flagging rCAG hits. shares compounds with rCAG binder-1. d(CAG) DNA oligo TO-PRO-1 dye displacement, fluorescence. inhibition, % at 3 µM. hit rate 94% among 4,300;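 active means inhibition above its plate's cutoff, the mean test-well inhibition plus 3 SD, cut at about 4.8% in these data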;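 further: 0% = DNA dye mix with DMSO and 100% = 100 µM mitoxantrone; hits displace the dye from DNA and so lower well fluorescence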
dCAG dye DR – DNA CAG dye complex inhibition, dose response counter-screen; shares compounds with rCAG binder-1; DNA CAG/GTC duplex TO-PRO-1 dye displacement fluorescence; IC50, µM; hit rate 20% among 250; AID 686960; in the data active means IC50 below about 10 µM
dCAG DNA bind – inhibits DNA CAG/GTC TO-PRO-1 complex, rCAG binder counter-screen; shares compounds with rCAG binder-1; d(CAG) DNA duplex TO-PRO-1 dye displacement, fluorescence; IC50, µM; hit rate 80% among 30
rCAG binder-2 – binds r(CAG) RNA repeats in late stage dose response | AID 720651 | shares compounds with rCAG binder-1 | IC50, µM | r(CAG) RNA TO-PRO-1 dye displacement, fluorescence | hit rate 100% among 30
The depositor's hits bear a star; i = inactive; / = no result shown. Sampled rows, rich in hits. Any-hit rate of the full collection: about 3.2%. Unless noted, how the calls were made is not given here.

SMILES	PRMT1 inh	DAGLB inh	LEDGF integ inh	rCAG binder-1	HTRA1 inhibitor	mABHD4 FP	rCAG bind conf	DNA CAG counter	others
Cc1cccc(NC(=O)CSCC(=O)Nc2ccccc2C(=O)N2CCCCC2)c1	-2	-1	-2	-2	-2	3	/	/
CC(=O)NS(=O)(=O)c1ccc(N=c2ssc3c2-c2cc(C)c(C)cc2NC3(C)C)cc1	-2	13	3	75*	11	12	59*	25*
COc1ccc(CCN(C)C(=O)COc2cccc(-n3cnnn3)c2)cc1OC	-5	1	1	0	0	4	/	/
CCn1c(COc2cccc(C)c2)nnc1SCC(=O)Nc1cccc(C(=O)O)c1	1	-4	-2	-1	-2	3	/	/
CC(=O)OCC1=C(C(=O)O)N2C(=O)C(NC(=O)C(C)Cn3nc(C)c(Cl)c3C)C2SC1 (stereo unspecified)	25*	1	6	11	1	-3	/	/
CC(=O)Nc1ccc2c(c1)CCc1ccccc1-2	3	-2	1	-1	0	6	/	/
CC(=O)c1ccc(NC(=O)c2sc3nc(N4CCOCC4)c4c(c3c2N)CCCC4)cc1	20	5	0	5	-3	-3	/	/
Cn1c(SCC(=O)Nc2ccccc2)nc(O)cc1=O	-1	3	0	37*	-3	-13	7	5.0*
OCCNc1c2ccccc2nc2c(F)c(F)c(F)c(F)c12	1	-8	-2	-4	0	7	/	/
CCCCc1ccc(NC(=O)NCc2ccccn2)cc1	3	-1	-5	-1	0	-1	/	/
CCN(c1ccc(OC)cc1)S(=O)(=O)c1nnc(NC(=O)COc2ccc(F)cc2)s1	-1	8	-1	56*	-22	1	57*	21*	dCAG dye DR=>30;dCAG DNA bind=5.5*;rCAG binder-2=1.8*
CCCN1C(=O)c2[nH]nc(-c3ccccc3)c2C1c1ccc(C)cc1 (stereo unspecified)	0	/	5	0	/	-29	/	/
Cc1ccc(S(=O)(=O)Nc2c(C(=O)O)[nH]c3ccccc23)c(C)c1	1	8	-1	58*	-2	6	30	7.3*
Cc1ccc(S(=O)(=O)NC(=O)COc2cc(C)ccc2C(C)C)cc1	0	8	4	36*	-7	3	18	3
O=C1/C(=C/c2ccc(O)c(O)c2)Oc2cc(O)ccc21	5	5	8	-3	-38	20	/	/
Cc1ccc(C)c(NC(=O)c2ccccc2NS(=O)(=O)c2cc([N+](=O)[O-])ccc2C)c1	3	22	-1	40*	-8	-7	77*	43*
Cc1ccc(Nc2ccc(C(=O)NCCc3ccccc3)cn2)cc1	0	2	-2	1	-5	-1	/	/
CCOC(=O)c1sc(NC(=O)Nc2ccc(F)cc2)nc1C	4	-8	1	47*	-6	-4	34	23*
CC(C)CSC1=NSC2=NC(=O)/C(=C\c3cccs3)C(=N)N12	2	26	3	72*	-27	-33	57*	21*	dCAG dye DR=i;dCAG DNA bind=4.3*;rCAG binder-2=1.7*
COCCN(C(=O)CN1CCN(S(=O)(=O)c2ccc(F)cc2)CC1)c1c(N)n(Cc2ccccc2)c(=O)[nH]c1=O	-3	-2	1	1	10	6	/	/
Cc1noc(NS(=O)(=O)c2ccc(NC(=O)CSc3nc4c(cc3C#N)CCCC4)cc2)c1C	7	3	-1	41*	-7	3	33	11*
COC(=O)c1c(NS(=O)(=O)c2ccc3ccccc3c2)sc2c1CCCC2	2	5	0	44*	-5	7	70*	32*	dCAG dye DR=i;dCAG DNA bind=2.9*;rCAG binder-2=1*
O=C(O)C(Cc1ccccc1)N1C(=O)/C(=C/c2cccs2)SC1=S (stereo unspecified)	15	/	-2	67*	/	9	49*	18*
O=C1c2ccccc2C(=O)N1CN(C(=O)COc1ccc(Cl)cc1Cl)c1cccc(F)c1	0	-4	3	0	1	-10	/	/
Cc1ccc([C@@H]2CC=C(C(=O)O)[C@H](c3ccc(F)cc3)N2S(=O)(=O)c2ccccc2C)cc1	-1	4	4	70*	-13	12	60*	23*
SMILES	PRMT1 inh	DAGLB inh	LEDGF integ inh	rCAG binder-1	HTRA1 inhibitor	mABHD4 FP	rCAG bind conf	DNA CAG counter	others
O=[N+]([O-])c1ccccc1CNCCCCO	1	-1	0	2	-2	1	/	/
Cc1cc(C)cc(Nc2nc3ccccc3c(=O)[nH]2)c1	-2	-9	0	41*	-4	10	14	16*
COc1cccc(-c2nc(CS(=O)(=O)CC(=O)N3CCN(C)CC3)c(C)o2)c1	-2	3	0	2	1	3	/	/
Cc1ccc(S(=O)(=O)N2[C@@H](c3ccc(Cl)cc3)C(C(=O)O)=C[C@H]2C(C)(C)C)cc1	-1	4	4	48*	-11	1	42*	11*
CC(C)C(=O)N1CCC1(C)C(=O)NS(=O)(=O)c1cccs1 (stereo unspecified)	-3	/	2	1	/	0	/	/
COc1cc(NS(=O)(=O)c2ccc(N/C=C\C(=O)c3ccc(OC)c(OC)c3)cc2)nc(OC)n1	1	1	2	35*	-3	2	46*	14*
Cc1cccc(S(=O)(=O)NC(=O)C2(C)CCN2C(=O)c2ccccc2CCc2ccccc2)c1 (stereo unspecified)	1	/	2	39*	/	-2	45*	11*
CCOC(=O)c1c(NC(=O)C2C3C=CC(C3)C2C(=O)O)sc2c1CCCC2 (stereo unspecified)	-3	7	0	37*	2	4	50*	11*	dCAG dye DR=>30
CCN1CCN(C(=O)/C=C/c2ccc(C(C)C)cc2)CC1	1	1	2	-2	-5	1	/	/
CN(C)S(=O)(=O)c1cccc(NC(=S)N/N=C/c2cc(Br)ccc2O)c1	-1	15	-5	46*	36	14	55*	21*
CCN1C(=O)c2ccccc2S(=O)c2ccc(C(=O)NCCCN3CCCC3=O)cc21 (stereo unspecified)	-5	1	4	4	-2	-3	/	/
